Assay results pooled from the literature.
Each line is one published result; the experiments were not run side by side.
rep papain-like protease: Replicase polyprotein 1ab, papain-like protease (rep, Porcine epidemic diarrhea virus, UniProt P0C6Y4)
SLC6A4: Sodium-dependent serotonin transporter (SLC6A4, Homo sapiens, UniProt P31645)

| Structure (SMILES) | target | test | measurement | value |
| --- | --- | --- | --- | --- |
| O=C(NCc1cc(O)c(O)c(Br)c1)c1ccc(Cl)s1 | rep papain-like protease | enzyme activity, inhibitor, FRET | IC50 | 2.73 µM |
| Cc1cc2[nH]cc(C(=O)O)c(=O)n2n1 | Peptidyl-prolyl cis-trans isomerase F, mitochondrial (PPIF, Homo sapiens, UniProt P30405) | binding, SPR | Kd | > 20000 µM |
| O=C(NCc1cc(O)c(O)c(Br)c1)c1ccc(OC(F)(F)F)cc1 | rep papain-like protease | enzyme activity, inhibitor, FRET | IC50 | 9.96 µM |
| O=C1CCC(N2Cc3cc(-c4cc5ccccc5cn4)ccc3C2=O)C(=O)N1 (stereo not drawn) | WEE1/CRBN (Homo sapiens, UniProt P30291+Q96SW2) | protein level, degrader | DC50 | 0.043 µM |
| O=C(NCc1ccc(Br)cc1)c1c[nH]c(-c2n[nH]c3ncccc23)c1 | E3 ubiquitin-protein ligase NEDD4 (Homo sapiens, UniProt P46934) | binding, MST | Kd | 0.0439 µM |
| CCOC(=O)[C@@]12C[C@@H]1[C@@H](n1cnc3c(NCCCCCCc4ccccc4)nc(I)nc31)[C@H](O)[C@@H]2O | SLC6A4 | ligand displacement, radioligand | Ki | 4.6 µM |
| OC[C@@H]1O[C@@H](OC[C@H]2O[C@@H](OC/C=C/c3ccccc3)[C@H](O)[C@@H](O)[C@@H]2O)[C@H](O)[C@H]1O | POU domain, class 3, transcription factor 3 (Homo sapiens, UniProt P20264) | binding, SPR | Kd | 7.57 µM |
| CC(C)C[C@H](NC(=O)[C@@H](N)[C@@H](C)O)C(=O)N[C@@H](CCC(N)=O)C(=O)N1CCC[C@H]1C(=O)N1CCC[C@H]1C(=O)N[C@@H](C)C(=O)N[C@@H](CO)C(=O)N[C@@H](CO)C(=O)N[C@@H](CCCNC(=N)N)C(=O)N[C@@H](CCCNC(=N)N)C(=O)N[C@@H](CCCNC(=N)N)C(=O)N[C@@H](Cc1c[nH]cn1)C(=O)N[C@@H](Cc1ccccc1)C(=O)N[C@@H](Cc1c[nH]cn1)C(=O)N[C@@H](Cc1c[nH]cn1)C(=O)N[C@@H](C)C(=O)N[C@@H](CC(C)C)C(=O)N1CCC[C@H]1C(=O)N1CCC[C@H]1C(=O)N[C@@H](C)C(=O)N[C@@H](CCCNC(=N)N)C(=O)O | C3a anaphylatoxin chemotactic receptor (C3AR1, Homo sapiens, UniProt Q16581) | β-arrestin recruitment, agonist | EC50 | 0.653 µM |
| N#CC[C@@]12C[C@@H]1[C@@H](n1cnc3c(NCCCCCCc4ccccc4)nc(I)nc31)[C@H](O)[C@@H]2O | SLC6A4 | ligand displacement, radioligand | Ki | 4.4 µM |
